From ChEMBL document CHEMBL1126070, “Bisquinolines. 1. N,N-bis(7-chloroquinolin-4-yl)alkanediamines with potential against chloroquine-resistant malaria” (J Med Chem, 1992)

Legend:
Plasmodium falciparum [1] = test: In vitro activity against Plasmodium falciparum D6; assay type: functional, organism-based
Outline: (§1)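 Test compounds dissolved in DMSO and serially diluted in culture medium. Erythrocytes at 0.25 to 0.5% parasitemia added in 96-well microdilution plates to a final hematocrit of 1.5%. Activity indexed by inhibition of [3H]hypoxanthine uptake. IC50 derived from this uptake.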

Plasmodium falciparum [2] = test: In vitro activity against Plasmodium falciparum W-2; assay type: functional, organism-based; outline: as §1
Plasmodium berghei [3] = test: In vivo antimalarial activity against Plasmodium berghei infected mice (Mus musculus) at 160 mg/kg; assay type: functional
Plasmodium berghei [4] = test: In vivo antimalarial activity against Plasmodium berghei infected mice (Mus musculus) at 40 mg/kg; assay type: functional
Plasmodium berghei [5] = test: In vivo antimalarial activity against Plasmodium berghei infected mice (Mus musculus) at 640 mg/kg; assay type: functional
[6] = Resistance index was measured as the ratio of IC50 of Plasmodium falciparum W-2 clone / IC50 of P. falciparum D-6 clone; assay type: functional
Outline: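 P. falciparum clones D-6 (mefloquine-resistant) and W-2 (CQ-, pyrimethamine-, sulfadoxine- and quinine-resistant) were tested in parallel. Compounds were dissolved in DMSO and serially diluted in culture medium. Infected erythrocytes at 0.25–0.5% parasitemia were added to a final 1.5% hematocrit. IC50 for each clone came from inhibition of tritiated hypoxanthine uptake, and the index is IC50(W-2)/IC50(D-6).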

Plasmodium berghei [7] = test: In vivo antimalarial activity against Plasmodium berghei infected mice (Mus musculus) at 320 mg/kg
Plasmodium berghei [8] = test: In vivo antimalarial activity against Plasmodium berghei infected mice (Mus musculus) at 640 mg/kg; Skin lesions at injection site; assay type: functional, organism-based; design: dose 640 mg/kg; settings: Skin of body
Outline: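 P. berghei (KBG 173) infected male mice, 5 per dose, given a single subcutaneous dose 3 days post-infection. Injection sites examined for skin lesions.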

Plasmodium berghei [9] = test: In vivo antimalarial activity against Plasmodium berghei infected mice (Mus musculus) at 640 mg/kg; C-1; assay type: functional, organism-based; design: dose 640 mg/kg

SMILES	IC50 (Plasmodium falciparum [1])	IC50 (Plasmodium falciparum [2])	T-C (Plasmodium berghei [3])	T-C (Plasmodium berghei [4])	T-C (Plasmodium berghei [5])	Resistance index [6]	T-C (Plasmodium berghei [7])	T-C (Plasmodium berghei [8])	T-C (Plasmodium berghei [9])
CC(CCCNc1ccnc2cc(Cl)ccc12)CNc1ccnc2cc(Cl)ccc12 (configuration not stated)	2.7 nM	3 nM	3.6 days	1.2 days	>60 days	1.1			
Clc1ccc2c(NCCCCNc3ccnc4cc(Cl)ccc34)ccnc2c1	390 nM	81 nM	2.3 days	0.5 days	5.6 days	0.2			
Clc1ccc2c(NCCCNc3ccnc4cc(Cl)ccc34)ccnc2c1	15 nM	83 nM	0.4 days	0.2 days	1.2 days	5.5			
Clc1ccc2c(NCCCCCCNc3ccnc4cc(Cl)ccc34)ccnc2c1	21 nM	23 nM	3.9 days	0.4 days	>60 days	1.1			
Clc1ccc2c(N3CCN(CCCN4CCN(c5ccnc6cc(Cl)ccc56)CC4)CC3)ccnc2c1 [PIPERAQUINE]	8.3 nM	16 nM				1.9			
Clc1ccc2c(NC3CCCCC3Nc3ccnc4cc(Cl)ccc34)ccnc2c1 (configuration not stated)	1 nM	1.4 nM	>60 days	8.5 days		1.4	>60 days		
Clc1ccc2c(NCCCCCCCCCNc3ccnc4cc(Cl)ccc34)ccnc2c1	3 nM	2.3 nM	7.4 days	3.1 days		0.8		Lesions 15A	
Clc1ccc2c(NCCNc3ccnc4cc(Cl)ccc34)ccnc2c1	17 nM	27 nM	0.4 days	0 days	1.4 days	1.6			
Clc1ccc2c(NCCCCCCCNc3ccnc4cc(Cl)ccc34)ccnc2c1	1.9 nM	4.3 nM	7.2 days	2.6 days		2.3			
CCN(CC)CCCC(C)Nc1ccnc2cc(Cl)ccc12 (configuration not stated) [CHLOROQUINE]			>60 days		>60 days				
Clc1ccc2c(NCCCCCCCCNc3ccnc4cc(Cl)ccc34)ccnc2c1	5.6 nM	3.1 nM	1 days	-0.2 days		0.6			Curative-1
Clc1ccc2c(NCCCCCCCCCCNc3ccnc4cc(Cl)ccc34)ccnc2c1	5.7 nM	3.4 nM	0.2 days	0.2 days	0.6 days	0.6			
Clc1ccc2c(NCCCCCNc3ccnc4cc(Cl)ccc34)ccnc2c1	2.5 nM	3.8 nM	5.1 days	1 days	>60 days	1.5			
CC(CNc1ccnc2cc(Cl)ccc12)Nc1ccnc2cc(Cl)ccc12 (configuration not stated)	3.5 nM	3.9 nM	5.7 days	3.4 days	>60 days	1.1			
Clc1ccc2c(NCCCCCCCCCCCCNc3ccnc4cc(Cl)ccc34)ccnc2c1	60 nM	31 nM	-0.2 days	0 days	0 days	0.5			
